In brackets after ≈: the same amount, converted by molar mass.
Tests used:
[1] = MAD both doses, comparable between day 1 and day 14
[2] = test system: RIP1 pathway activation (CCL4 release in human whole blood); assay: Ex vivo TBZ stimulation assay of whole blood for CCL4 secretion; assay type: cell-based
In short: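 Whole blood from healthy volunteers in the single- and multiple-ascending-dose stages, collected across the dosing periods, stimulated ex vivo to activate the RIP1-mediated necroptosis pathway; secreted CCL4 measured. Inhibition derived by normalising CCL4 levels to each subject's baseline, then adjusting to the maximum inhibition and SD per cohort. Placebo subjects were sampled in parallel.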

[3] = test system: RIP1 pathway activation (CCL4 release in human whole blood); assay: PK-PD modeling; assay type: cell-based
In short: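 CCL4 inhibition from the ex vivo stimulated whole-blood assay was related to GDC-8264 plasma concentrations measured in the same volunteers by PK-PD modelling. The model estimated the IC50 and the maximal target inhibition.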

SMILES: O=C(c1nc2n(n1)[C@H](c1ccccc1)C[C@@H]2F)C1CC1 [GDC‐8264]
- Geometric mean CLr0-τ [1]: ~ 0.008 L/h
- timepoint through which >90% inhibition of CCL4 was sustained ([2]; SAD 5- and 25-mg cohorts): ≥ 48 h
- timepoint through which >90% inhibition of CCL4 was sustained ([2]; SAD 75-, 150-, and 225-mg cohorts): ≥ 72 h
- levels of CCL4 ([2]; SAD 150-mg cohort, 144-h timepoint): comparable to the placebo cohort
- group mean inhibition of CCL4 production ([2]; SAD 225-mg cohort, 144 h, mean ± SD, placebo 17% ± 3%): 49% ± 9%
- inhibition of CCL4 ([2]; all SAD cohorts (5-225 mg), 1.5 h postdose): greater than 90%
- IC50 ([3]; Homo sapiens, read-out: half-maximal inhibitory concentration (IC50) for the inhibition of CCL4 release): 0.58 ng/mL (≈ 2.14 nM)
- maximal inhibition of the target ([3]; estimated by PK-PD (Emax) modeling): 99.4%
